Series [1] has as its system Rattus norvegicus. Nature of the series: Toxicity in Wistar rat assessed as inhibition of conditioned place preference at 1/20 to 1/10 LD50, ip in absence of nicotine preconditioning. In kind it is organism-based. The note with it: in vivo.
For series [2], the target named is Neuronal acetylcholine receptor; alpha3/beta4 (Rattus norvegicus, UniProt P04757+P12392). Description: Non-competitive inhibition of rat alpha3beta4 nAChR expressed in KX cells assessed as reduction in current by whole-cell patch clamp assay. In kind it is cell-based. In a few lines: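 KXα3β4R2 cells (rat α3β4) grown in MEM with 10% FBS and 0.7 mg/ml geneticin at 37 °C, 5% CO2, and harvested at 70% confluence. Whole-cell clamp at […] holding potential in HEPES pH 7.4 bath (120 mM NaCl, 3.1 mM KCl, 2 mM CaCl2, 5 mM glucose) at room temperature. Pipette solution: CsCl, ATP, EGTA, pH 7.2. Agents were applied from 0.1 nM upward with 100 µM (S)-nicotine; IC50 taken from current decrease relative to nicotine alone (100%).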
For orientation: Patch clamp records ionic current or voltage across a cell membrane.

Series [3] deals with Rattus norvegicus. Nature of the series: Effect on basal locomotor activity in Wistar rat at 1/20 to 1/10 LD50, ip. In kind it is ADME, organism-based. The note with it: in vivo.
The test system of series [4] is Rattus norvegicus. Nature of the series: Behavioral effect in Wistar rat assessed as inhibition of nicotine-induced conditioned place preference at 10 mg/kg, ip administered during post-conditioning test phase on day 5 of nicotine treatment. In kind it is functional, organism-based. Set-up: dose 10 mg/kg. The method, boiled down: (§1)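 Male Wistar rats (250–300 g), on restricted chow and handled for 5 days. A 15-min baseline excluded rats with a side preference. On days 2–4, two 30-min sessions per day: vehicle in the morning, nicotine 0.175 mg/kg ip in the afternoon, each in opposite compartments. On day 5, agent given ip (5 ml/kg) 60 min before nicotine, then tested immediately. Score is post- minus pre-conditioning time in the drug-paired compartment; n = 7–14.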

Series [5] concerns Rattus norvegicus. Nature of the series: Effect on basal locomotor activity in Wistar rat at 5 mg/kg, ip. The note with it: in vivo. Set-up: dose 5 mg/kg, route intraperitoneal. In kind it is ADME, organism-based.
Series [6] concerns Rattus norvegicus. Description: Toxicity in Wistar rat assessed as inhibition of conditioned place preference at 10 mg/kg, ip in absence of nicotine preconditioning. In kind it is organism-based. On the set-up: dose 10 mg/kg, route intraperitoneal. The note with it: in vivo.
For series [7], the system named is Rattus norvegicus. Description: Behavioral effect in Wistar rat assessed as inhibition of nicotine-induced conditioned place preference at 1/20 LD50, ip administered during post-conditioning test phase on day 5 of nicotine treatment. In kind it is functional, organism-based. In a few lines:
as §1

Calls of active or inactive are those of the source. No cut-off for these calls is given here.

Chain of Neuronal acetylcholine receptor; alpha3/beta4 (P04757 whole entry): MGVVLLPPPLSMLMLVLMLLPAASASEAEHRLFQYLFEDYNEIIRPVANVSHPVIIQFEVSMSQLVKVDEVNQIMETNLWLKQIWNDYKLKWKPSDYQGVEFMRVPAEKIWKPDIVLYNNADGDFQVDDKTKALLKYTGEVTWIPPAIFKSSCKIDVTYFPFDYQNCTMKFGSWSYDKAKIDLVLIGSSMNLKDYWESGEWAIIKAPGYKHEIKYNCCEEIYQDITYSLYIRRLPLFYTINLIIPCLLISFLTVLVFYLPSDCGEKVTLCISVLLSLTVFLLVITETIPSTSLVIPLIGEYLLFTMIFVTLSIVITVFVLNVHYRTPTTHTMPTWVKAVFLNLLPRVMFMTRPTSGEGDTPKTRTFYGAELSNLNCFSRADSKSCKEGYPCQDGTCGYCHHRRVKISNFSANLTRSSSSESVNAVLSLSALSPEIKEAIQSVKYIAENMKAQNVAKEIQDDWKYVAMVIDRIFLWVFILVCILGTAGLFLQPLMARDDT
Chain of Neuronal acetylcholine receptor; alpha3/beta4 (P12392 whole entry): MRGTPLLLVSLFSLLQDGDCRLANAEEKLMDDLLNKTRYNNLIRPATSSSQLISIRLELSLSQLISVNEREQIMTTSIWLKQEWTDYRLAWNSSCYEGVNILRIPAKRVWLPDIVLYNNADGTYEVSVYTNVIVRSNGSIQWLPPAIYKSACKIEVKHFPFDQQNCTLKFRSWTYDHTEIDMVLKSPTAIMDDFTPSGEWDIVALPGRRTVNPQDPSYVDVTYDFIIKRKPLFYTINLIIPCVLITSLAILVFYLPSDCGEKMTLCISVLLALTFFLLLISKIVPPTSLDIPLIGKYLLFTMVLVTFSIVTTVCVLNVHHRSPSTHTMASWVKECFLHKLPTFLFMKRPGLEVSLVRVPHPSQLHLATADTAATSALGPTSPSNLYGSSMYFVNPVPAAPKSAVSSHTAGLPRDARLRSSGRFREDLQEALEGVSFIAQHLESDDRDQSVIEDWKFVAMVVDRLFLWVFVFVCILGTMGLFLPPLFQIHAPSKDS

The IC50 is the concentration that inhibits the measured activity by half. With `COc1ccc2c(c1)[C@]13CCCC[C@@H]1[C@H](C2)N(CC1OCCO1)CC3`, the Activity result in the series on Rattus norvegicus [1] and with Rattus norvegicus [3] was “Non-toxic” in each case. The IC50 in series [2] was determined as 1.95 µM.

On to `COc1ccc2c(c1)[C@]13CCCC[C@@H]1[C@H](C2)N(CCCC#N)CC3`, for which the IC50 in series [2] stood at 87 µM.

Consider `COc1ccc2c(c1)[C@]13CCCC[C@@H]1[C@H](C2)N(C)CC3` [DEXTROMETHORPHAN], for which the inhibition result in the series with Rattus norvegicus [4] is “Active”. The Activity result in the series on Rattus norvegicus [5] and with Rattus norvegicus [6] was “Non-toxic” each time. Further, the IC50 in series [2] came to 11.1 µM.

On to `COc1ccc2c(c1)[C@]13CCCC[C@@H]1[C@H](C2)N(CCC(C)=O)CC3`, for which, in series [2], the IC50 is 2.57 µM.

In the case of `COc1ccc2c(c1)[C@]13CCCC[C@@H]1[C@H](C2)N(CCC#N)CC3`, in series [2], the concentration for half-maximal inhibition (IC50) stood at 176 µM.

For `COc1ccc2c(c1)[C@]13CCCC[C@@H]1[C@H](C2)N(CC1=NCCN1)CC3`, the IC50 in series [2] came to 6.61 µM.

As to `COc1ccc2c(c1)[C@]13CCCC[C@@H]1[C@H](C2)N(CC(N)=O)CC3`, the IC50 in series [2] was 41.4 µM.

`COc1ccc2c(c1)[C@]13CCCC[C@@H]1[C@H](C2)N(CC#N)CC3`: the Activity result with Rattus norvegicus [1] and in the series with Rattus norvegicus [3] was “Non-toxic” throughout. Further, the IC50 in series [2] turned out to be 10.5 µM. Also, the inhibition entry in the series with Rattus norvegicus [7] was “Active”.

On to `COc1ccc2c(c1)[C@]13CCCC[C@@H]1[C@H](C2)N(CCC1OCCO1)CC3`, for which the Activity result with Rattus norvegicus [1] and in the series on Rattus norvegicus [3] was “Non-toxic” each time. For the same molecule, the IC50 in series [2] is 7.14 µM.

Turning to `CCC(=O)CN1CC[C@@]23CCCC[C@@H]2[C@@H]1Cc1ccc(OC)cc13`, in series [2], the IC50 stood at 2.5 µM.

Consider `COc1ccc2c(c1)[C@]13CCCC[C@@H]1[C@H](C2)NCC3`, for which, in series [2], the IC50 is 3.08 µM.

These data come from ChEMBL document CHEMBL3351392, “Synthesis, in vitro and in vivo studies, and molecular modeling of N-alkylated dextromethorphan derivatives as non-competitive inhibitors of α3β4 nicotinic acetylcholine receptor” (Bioorg Med Chem, 2014).
